Positions count from the first letter of the chain named. Entries after “also recorded” stand apart in the source; their conditions may differ.
Tests used:
SIRT3 = conditions: fluorogenic Fluor-de-Lys (FdL) peptide substrate; ref Gertz et al. 2012; cited from earlier work
[1] = test system: fluorophore-attached p53 peptides; conditions: ref Borra et al. 2005; Pacholec et al. 2010; cited from earlier work
SIRT1-143CS = target: T1, SIRT1-143CS (Homo sapiens, UniProt Q96EB6, C253S/C268S/C501S/C502S/DEL513-640); type: biochemical; conditions: 0.2 mM resveratrol, PBS pH 7.4, 37°C
T1 sequence (Q96EB6 with tags, fused parts or gaps C253S/C268S/C501S/C502S/DEL513-640 limits assumed): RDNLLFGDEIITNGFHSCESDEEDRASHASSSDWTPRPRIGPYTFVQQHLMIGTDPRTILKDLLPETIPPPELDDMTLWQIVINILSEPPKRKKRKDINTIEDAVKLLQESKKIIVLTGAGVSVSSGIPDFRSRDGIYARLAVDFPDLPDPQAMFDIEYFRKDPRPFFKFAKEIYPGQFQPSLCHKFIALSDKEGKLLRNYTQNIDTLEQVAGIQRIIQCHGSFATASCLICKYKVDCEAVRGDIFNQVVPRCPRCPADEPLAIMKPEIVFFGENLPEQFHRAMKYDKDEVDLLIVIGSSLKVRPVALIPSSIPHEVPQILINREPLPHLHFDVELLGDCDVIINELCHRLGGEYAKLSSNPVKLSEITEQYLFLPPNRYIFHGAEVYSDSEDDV

SIRT5 = conditions: fluorogenic Fluor-de-Lys (FdL) peptide substrate; ref Gertz et al. 2012; cited from earlier work
SIRT1 E230A mutant = target: T2, SIRT1 E230A mutant (Homo sapiens, UniProt Q96EB6, C253S/C268S/C501S/C502S/DEL513-640/E230A); assay: Enzyme-coupled deacetylation assay, SIRT1 E230A; type: biochemical; conditions: p53-AMC 100 μM, 0.2 mM resveratrol, PBS pH 7.4, 37°C
T2 sequence (Q96EB6 with tags, fused parts or gaps E230A/C253S/C268S/C501S/C502S/DEL513-640 limits assumed): T1 sequence (Q96EB6 with tags, fused parts or gaps C253S/C268S/C501S/C502S/DEL513-640 limits assumed) with E88A
Summary of the method: (§1)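 Mutants are made in the SIRT1-143CS background. Continuous coupled assay in PBS pH 7.4: 2 mM NAD, 100 μM p53-AMC, ±0.2 mM resveratrol, 0.2 mM NADH, 3.3 mM α-ketoglutarate, 1 μM PncA, 3 U glutamate dehydrogenase, 1 mM DTT, 2% DMSO. Pre-equilibrated 5–10 min at 37°C without NAD, then started with NAD. A340 followed 15 min, minus no-NAD background. Rate taken from the linear portion, three repeats.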

SIRT1 R446A mutant = target: T3, SIRT1 R446A mutant (Homo sapiens, UniProt Q96EB6, C253S/C268S/C501S/C502S/DEL513-640/R446A); assay: Enzyme-coupled deacetylation assay, SIRT1 R446A; type: biochemical; conditions: p53-AMC 100 μM, 0.2 mM resveratrol, PBS pH 7.4, 37°C
T3 sequence (Q96EB6 with tags, fused parts or gaps C253S/C268S/R446A/C501S/C502S/DEL513-640 limits assumed): T1 sequence (Q96EB6 with tags, fused parts or gaps C253S/C268S/C501S/C502S/DEL513-640 limits assumed) with R304A
Summary of the method: as §1

p53-AMC peptide = assay: ITC, resveratrol to p53-AMC peptide; type: binding; conditions: 25°C
SIRT1 Q222A/N226A mutant = target: T4, SIRT1 Q222A/N226A mutant (Homo sapiens, UniProt Q96EB6, C253S/C268S/C501S/C502S/DEL513-640/N226A/Q222A); assay: Enzyme-coupled deacetylation assay, SIRT1 Q222A/N226A; type: biochemical; conditions: p53-AMC 100 μM, 0.2 mM resveratrol, PBS pH 7.4, 37°C
T4 sequence (Q96EB6 with tags, fused parts or gaps Q222A/N226A/C253S/C268S/C501S/C502S/DEL513-640 limits assumed): T1 sequence (Q96EB6 with tags, fused parts or gaps C253S/C268S/C501S/C502S/DEL513-640 limits assumed) with Q80A, N84A
Summary of the method: as §1

[2] = target: T5, SIRT1-143CS (C253S, C268S, C501S, C502S) (Homo sapiens, UniProt Q96EB6, C253S/C268S/C501S/C502S/DEL513-640); assay: ITC peptide binding, SIRT1-143CS; conditions: 25°C, 0.5 mM resveratrol
T5 sequence (Q96EB6 with tags, fused parts or gaps C253S/C268S/C501S/C502S/DEL513-640 limits assumed): T1 sequence (Q96EB6 with tags, fused parts or gaps C253S/C268S/C501S/C502S/DEL513-640 limits assumed)
Summary of the method: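 p53-AMC peptide ([acR]HK[Kac]-AMC) at 1.5 mM was titrated into 0.1 mM SIRT1 protein at 25°C with 600 rpm stirring. The run used 20 injections, a 0.5 μL first drop that was not used, 2 μL drops thereafter and 2 min intervals. Titrant and protein were both in 20 mM HEPES pH 7.5, 150 mM NaCl, 10% glycerol, with or without 0.5 mM resveratrol. Buffer-only titrant heat was subtracted, and KD came from a one-site fit.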

SIRT1-143 = assay: Enzyme-coupled deacetylation assay, SIRT1-143; type: biochemical, human; conditions: p53-AMC substrate, 0.5 mM resveratrol (Fig. 1B)
Summary of the method: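 Purified tag-free SIRT1 fragments (his-sumo tag removed after Ni-IDA, then size exclusion) in the continuous nicotinamidase/glutamate dehydrogenase-coupled assay. NADH oxidation was read at 340 nm using an extinction coefficient of 6.22 mM−1 cm−1. Reactions at 37°C in PBS pH 7.4, started with NAD, with and without resveratrol. Background from no-NAD controls was subtracted.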

SIRT1 E230K mutant = target: T6, SIRT1 E230K mutant (Homo sapiens, UniProt Q96EB6, C253S/C268S/C501S/C502S/DEL513-640/E230K); assay: Enzyme-coupled deacetylation assay, SIRT1 E230K; type: biochemical; conditions: p53-AMC 100 μM, 0.2 mM resveratrol, PBS pH 7.4, 37°C
T6 sequence (Q96EB6 with tags, fused parts or gaps E230K/C253S/C268S/C501S/C502S/DEL513-640 limits assumed): T1 sequence (Q96EB6 with tags, fused parts or gaps C253S/C268S/C501S/C502S/DEL513-640 limits assumed) with E88K
Summary of the method: as §1

[3] = target: SIRT1 NTD (isolated protein domain); assay: ITC, resveratrol to isolated SIRT1 NTD; type: binding, human; conditions: 25°C

## Oc1ccc(/C=C/c2cc(O)cc(O)c2)cc1 [resveratrol]
SIRT3
  effect on SIRT3 activity: inhibit SIRT3
[1]
  interaction with fluorophore-attached p53 peptides: weakly
SIRT1-143CS
  effect of resveratrol on Km for the p53-AMC peptide: significantly lowered the Km value for the p53-AMC peptide; also recorded: lowered the Km value of the fluorogenic peptide
SIRT1-143CS; native peptides without fluorophore
  effect of resveratrol on Km for PGC-1α and FOXO3a peptides: less pronounced
SIRT5
  effect on SIRT5 activity: stimulate the activity of SIRT5
SIRT1 E230A mutant
  stimulatory effect of resveratrol: significantly reduced the stimulatory effect of resveratrol
SIRT1 R446A mutant
  level of resveratrol stimulation: level of resveratrol stimulation similar to that of the E230K mutant
p53-AMC peptide
  binding affinity between resveratrol and the p53-AMC peptide: too weak to be reliably quantitated
SIRT1 Q222A/N226A mutant
  response to the addition of resveratrol: conspicuous level of reduction in response to the addition of resveratrol
[2]
  effect of resveratrol on binding between SIRT1 and the p53-AMC peptide: increased the binding between SIRT1 and the p53-AMC peptide
SIRT1-143
  stimulation of deacetylase activity by resveratrol: stimulated by resveratrol in a manner similar to that of the full-length protein
SIRT1 E230K mutant
  stimulatory effect of resveratrol: significantly reduced the stimulatory effect of resveratrol
[3]
  binding affinity between resveratrol and the SIRT1 NTD: too weak to be reliably quantitated
